Here are results for 14 compounds from ChEMBL document CHEMBL1151834, “Bioactive alkaloids from endophytic Aspergillus fumigatus” (J Nat Prod, 2009).

As usually defined, the IC50 is the concentration that gives 50% inhibition.

Holding throughout (assay type): functional, cell-based
The test system of one test is PC-12. As to the kind of experiment: Induction of neurite outgrowth in rat PC12 cells at 10 uM after 2 days by phase-contrast microscope. A digest of the protocol:
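PC12 cells kept in DMEM with 10% heat-inactivated fetal calf serum, 5% horse serum, penicillin 50 units/mL and streptomycin 50 µg/mL at 37 °C, 5% CO2. Seeded at 1 × 10^4 cells/mL, cultured one day, then medium replaced with fresh medium containing compound. Cultured 2 days; neurite outgrowth observed by phase-contrast microscopy against untreated control.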

In the next test the test system is K562. The test can be described thus: Cytotoxicity against human K562 cells after 48 hrs by MTT assay. The note with it: K562, 48 h. The method, boiled down:
(§1)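 Exponential-phase cells plated, allowed 24 h to establish, then exposed to compound dilutions for 48 h. MTT added (0.1 mg/well) for 4 h, supernatant removed, formazan dissolved in DMSO, absorbance read at 570 nm. IC50 taken as concentration giving 50% growth inhibition; mean ± SD of three experiments run in triplicate.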

For the next test, the system named is MCF7. The test can be described thus: Cytotoxicity against human MCF7 cells after 48 hrs by MTT assay. A digest of the protocol:
as §1
On the technique in general: Tetrazolium assays rely on reduction of a dye to a coloured formazan, in cell work by metabolically active cells.

The next test relates to KB. As to the kind of experiment: Cytotoxicity against human KB cells after 48 hrs by MTT assay. The method, boiled down:
as §1

Counter-ions that a name gives are not always drawn. Activity calls are given as the source filed them. The rule behind the calls is not given here.

On to `C=CC(C)(C)c1[nH]c2cccc3c2c1C[C@@H]1[C@@H]3[C@@H](O)[C@@H](C)CN1C`, for which the result in the test with PC-12, with MCF7 and with KB was inactive. This compound also returned an IC50 with K562 of 41 µM.

With `COc1ccc2c(c1)NC(=O)[C@@]21C[C@H]2C(=O)N3CCC[C@H]3C(=O)N2[C@H]1C=C(C)C`, the result in the test with PC-12, with MCF7 and with KB was inactive.

For the compound `COc1ccc2c3c4n(c2c1)[C@H](C=C(C)C)OOC(C)(C)C[C@@H]4N1C(=O)[C@@H]2CCCN2C(=O)[C@]1(O)[C@H]3O` [VERRUCULOGEN], the result in the test with PC-12, in the test on MCF7 and in the test on KB was inactive. In the test on K562, this compound registered an IC50 of 41 µM.

Regarding `COc1cccc2c1C(=O)c1c(O)c3c(c(O)c1C2=O)C[C@@](O)(C(=O)CO)C[C@@H]3O[C@H]1C[C@H](N)[C@H](O)[C@H](C)O1` [DOXORUBICIN HYDROCHLORIDE], 1.2 µM corresponded to half-maximal inhibition in the test on K562 (IC50).

Consider `CC/C=C\[C@H](O)[C@H](O)C1=C(C)C(=O)[C@]2(O1)C(=O)N[C@@](OC)(C(=O)c1ccccc1)[C@@H]2O`, for which, in the test with PC-12, the result was Active. The result with MCF7 and in the test with KB was inactive.

Consider `CS[C@]1(CO)C(=O)N2[C@H]3C(=CC=CC3O)C[C@@]2(SC)C(=O)N1C` (stereo partly specified) [DIMETHYLGLIOTOXIN], for which the outcome with PC-12, in the test with MCF7 and with KB was inactive. Further, half-maximal inhibition in the test on K562 (IC50) required 41 µM.

Regarding `COc1ccc2c(c1)NC(=O)[C@@]21C=C2C(=O)N3CCC[C@H]3C(=O)N2[C@H]1C=C(C)C`, the result in the test with PC-12, with MCF7 and in the test with KB was inactive.

On to `CC(C)=C[C@H]1c2[nH]c3ccccc3c2C[C@H]2C(=O)N3CCC[C@H]3C(=O)N21`, for which the outcome in the test on PC-12, in the test on MCF7 and with KB was inactive.

As for `CC(C)=CCc1[nH]c2ccccc2c1C[C@@H]1NC(=O)[C@@H]2CCCN2C1=O` [TRYPROSTATIN B], the result with PC-12, with MCF7 and with KB was inactive. For the same compound, in the test on K562, half-maximal inhibition (IC50) was put at 41 µM.

As for `COc1ccc2c(C[C@@H]3NC(=O)[C@@H]4CCCN4C3=O)c(CC=C(C)C)[nH]c2c1` [TRYPROSTATIN A], the outcome in the test with PC-12, with MCF7 and in the test on KB was inactive. Inhibition in the test on K562 was half-maximal at 41 µM (IC50).

For `C=CC(C)(C)c1[nH]c2cccc3c2c1C[C@@H]1[C@@H]3C[C@@H](C)CN1C`, the result in the test on PC-12, with MCF7 and in the test with KB was inactive. The compound also had an IC50 in the test on K562 of 3.1 µM.

Consider `C/C=C\[C@H](O)[C@H](O)C1=C(C)C(=O)[C@]2(O1)C(=O)N[C@@](OC)(C(=O)c1ccccc1)[C@@H]2O`, for which the result with MCF7 and in the test with KB was inactive.

Take `COc1ccc2c3c([nH]c2c1)[C@H](C=C(C)C)N1C(=O)[C@@H]2CCCN2C(=O)[C@@H]1C3` [FUMITREMORGIN]: the outcome with PC-12, in the test on MCF7 and in the test on KB was inactive. In the test with K562, this compound registered an IC50 of 41 µM.

Regarding `C[C@@H]1N[C@@H]2N(C1=O)c1ccccc1[C@@]21C[C@@H](n2cnc3ccccc3c2=O)C(=O)O1`, the result in the test on PC-12, in the test with MCF7 and in the test with KB was inactive.
